Experimental data reported in ChEMBL document CHEMBL4837242, “Discovery of Irbesartan Derivatives as BLT2 Agonists by Virtual Screening” (ACS Med Chem Lett, 2021).
Activity calls are given as the source filed them. The rule behind the calls is not given here.

Experiments:
[1] = target: T1, Type-1 angiotensin II receptor (Homo sapiens, UniProt P30556); experiment: Antagonist activity at human AT1 overexpressed in CHO-K1 cells in presence of 10 nM [Val5-angiotensin II measured after 90 mins by HTRF based IP-one assay; assay type: functional, cell-based
T1 sequence (P30556 whole entry): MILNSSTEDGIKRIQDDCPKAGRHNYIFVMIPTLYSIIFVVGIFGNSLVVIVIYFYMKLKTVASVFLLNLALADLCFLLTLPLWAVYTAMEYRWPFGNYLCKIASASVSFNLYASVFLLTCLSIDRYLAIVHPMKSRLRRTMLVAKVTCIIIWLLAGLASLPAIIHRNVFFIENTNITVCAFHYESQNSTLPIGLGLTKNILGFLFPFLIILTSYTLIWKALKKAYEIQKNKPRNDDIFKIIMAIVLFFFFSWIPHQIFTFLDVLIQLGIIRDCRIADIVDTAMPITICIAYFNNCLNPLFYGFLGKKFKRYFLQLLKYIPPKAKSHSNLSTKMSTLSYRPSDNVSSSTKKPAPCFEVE
In short: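 IP-One assay in antagonist mode, [Val⁵]-angiotensin II held constant at 10 nM; IP-1 accumulation read out. IC₅₀ with SEM from at least two runs (n = 2).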

[2] = target: T2, Leukotriene B4 receptor 2 (Homo sapiens, UniProt Q9NPC1); experiment: Agonist activity at human BLT2 overexpressed in CHO-K1 cells assessed as accumulation of inositol monophosphate measured after 90 mins by HTRF assay; assay type: functional, cell-based
T2 sequence (Q9NPC1 whole entry): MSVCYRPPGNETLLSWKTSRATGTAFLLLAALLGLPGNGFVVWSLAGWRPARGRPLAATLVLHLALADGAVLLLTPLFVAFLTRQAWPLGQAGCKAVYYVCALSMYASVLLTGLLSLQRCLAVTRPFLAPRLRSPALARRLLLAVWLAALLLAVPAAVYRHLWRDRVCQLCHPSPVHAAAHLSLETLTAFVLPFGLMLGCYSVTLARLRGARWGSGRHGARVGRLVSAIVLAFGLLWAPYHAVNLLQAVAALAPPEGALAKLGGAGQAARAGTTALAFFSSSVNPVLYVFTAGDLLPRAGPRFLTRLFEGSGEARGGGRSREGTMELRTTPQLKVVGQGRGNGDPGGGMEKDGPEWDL

[3] = test system: HepG2; experiment: (§1) Cytotoxicity against human HepG2 cells assessed as cell survival rate at 50 uM measured after 3 days by Celltiter-glo assay relative to control; assay type: cell-based; conditions: hepg2, 72 h, 50 µM
In short: (§2)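 Hep-G2 cells exposed to 50 μM compound for 3 days; ATP content measured by CellTiter-Glo luminescence as an index of metabolic activity and survival; live rate expressed as percent of DMSO control.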

[4] = target: Leukotriene B4 receptor 1 (Homo sapiens) (UniProt Q15722); experiment: Agonist activity at human BLT1 overexpressed in CHO-K1 cells assessed as accumulation of inositol monophosphate measured after 90 mins by HTRF assay; assay type: functional, cell-based
In short: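 IP-One accumulation assay run in agonist mode, read-out inositol monophosphate as a measure of Gq activation; LTB₄ as reference agonist and positive control. EC₅₀ determinations done at least twice (n = 2).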

[5] = as §1; assay type: cell-based; conditions: HepG2 cells, read-out: Activity; in short: as §2
[6] = test system: HCT-116; experiment: Induction of cell proliferation in human HCT-116 cells at 0.03 uM measured after 24 hrs by celltiter blue reagent based fluorescent assay; assay type: functional
In short: (§3)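 HCT116 seeded at 5 × 10³ cells/well, grown 72 h, then treated 24 h with compound alone or with BLT2 antagonist Ly255283 (1 μM); CellTiterBlue added for the final 4 h, resorufin fluorescence read. Mean ± SEM, n = 3.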

[7] = test system: HCT-116; experiment: Induction of cell proliferation in human HCT-116 cells at 0.1 to 1 uM measured after 24 hrs by celltiter blue reagent based fluorescent assay; assay type: functional; in short: as §3

Chain of Leukotriene B4 receptor 1 (Homo sapiens) (Q15722 whole entry): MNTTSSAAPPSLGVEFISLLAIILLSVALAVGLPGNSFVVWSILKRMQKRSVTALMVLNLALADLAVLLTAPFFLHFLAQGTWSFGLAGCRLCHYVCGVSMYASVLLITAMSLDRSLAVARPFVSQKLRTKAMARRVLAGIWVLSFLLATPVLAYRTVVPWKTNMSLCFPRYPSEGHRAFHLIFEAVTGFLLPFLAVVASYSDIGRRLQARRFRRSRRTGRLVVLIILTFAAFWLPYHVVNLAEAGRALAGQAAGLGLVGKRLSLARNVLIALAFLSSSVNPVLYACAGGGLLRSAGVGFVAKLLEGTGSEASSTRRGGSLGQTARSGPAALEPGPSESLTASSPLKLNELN

Row | SMILES | EC50 ([2]; cho-k1) | Activity [4] | IC50 ([1]; read-out: IC50) | EC50 ([2]; read-out: EC50) | also measured
1 | CCCC[C@@H]1N(Cc2ccc(-c3ccccc3-c3nnn[nH]3)cc2)C(=O)[C@@H]2CCCN12 | Not Active | inactive | 1010 nM |  | viability at 72 h, 50 µM [5]: 89%
2 | CCCCC(=O)N(Cc1ccc(-c2ccccc2C(=O)O)cc1)c1ccccc1 |  |  |  |  | Activity [6]: Active
3 | CCc1cc(C(C)=O)c(O)cc1OCCCCCC(C)(C)c1nn[nH]n1 |  |  |  |  | Activity [7]: inactive
4 | CCCCC1(C2CCCC2)Cc2cc(OCCCC(=O)O)c(Cl)c(Cl)c2C1=O (stereo not given) | Not Active |  |  |  | 
5 | CCOc1nc2cccc(C(=O)O)c2n1Cc1ccc(-c2ccccc2-c2nnn[nH]2)cc1 |  |  |  | 15000 nM | 
6 | C[C@H](CCC(=O)O)[C@H]1CC[C@H]2[C@@H]3[C@H](O)C[C@@H]4C[C@H](O)CC[C@]4(C)[C@H]3CC[C@]12C [CHENODIOL] | Not Active |  |  |  | 
7 | CCCCC1NC(=O)C2(CCCC2)N1Cc1ccc(-c2ccccc2C(=O)O)cc1 (stereo not given) |  | inactive | 7750 nM | 24200 nM | Activity [3]: Non-Toxic
8 | CCCCC1=NC(C)(C)C(=O)N1Cc1ccc(-c2ccccc2-c2nnn[nH]2)cc1 |  | inactive | 32 nM | 8140 nM | viability at 72 h, 50 µM [5]: 56%
9 | O=C(O)COc1ccc(C(=O)c2cccs2)c(Cl)c1Cl | Not Active |  |  |  | 
10 | O=C(O)c1ccccc1-c1ccc(CN2C(=O)C3(CCCC3)N=C2Cc2ccccc2)cc1 |  |  | 8650 nM |  | viability at 72 h, 50 µM [5]: 79%
11 | CCCCC1=NC(C)(C(C)C)C(=O)N1Cc1ccc(-c2ccccc2-c2nnn[nH]2)cc1 (stereo not given) |  | inactive | 15 nM | 67.6 nM | Activity [6]: Active; Activity [3]: Non-Toxic

Further lines, with some results ahead:

Row | EC50 ([2]; cho-k1) | Activity [4] | IC50 ([1]; read-out: IC50) | EC50 ([2]; read-out: EC50) | SMILES | also measured
12 | Not Active | inactive |  |  | O=C(O)c1ccccc1-c1ccc(CN2C(=O)C3(CCCC3)N=C2CCc2ccccc2)cc1 | IC50 ([1]; cho-k1): Not Active; Activity [3]: Non-Toxic
13 |  |  | 190 nM |  | CCCCC1=NC2(CCCC2)C(=O)N1Cc1ccc(-c2ccccc2C(=O)O)cc1 | 
14 | Not Active |  |  |  | CCOc1nc2cccc(C(=O)O)c2n1Cc1ccc(-c2ccccc2-c2noc(=O)[nH]2)cc1 [AZILSARTAN] | 
15 | Not Active |  |  |  | CSc1ccc(C(=O)/C=C/c2cc(C)c(OC(C)(C)C(=O)O)c(C)c2)cc1 [ELAFIBRANOR] | 
16 | Not Active |  |  |  | O=C(O)Cn1c2c(c3cc(F)ccc31)CN(C(=O)c1cccc3ccccc13)CC2 [SETIPIPRANT] | 
17 |  |  | 390 nM |  | CCCCC1NC(C)(C)C(=O)N1Cc1ccc(-c2ccccc2-c2nnn[nH]2)cc1 (stereo not given) | viability at 72 h, 50 µM [5]: 77%
18 |  | inactive |  | 410 nM | CCCCC1=NC2(CCCC2)C(=O)N1Cc1ccc(-c2ccccc2-c2nnn[nH]2)cc1 [IRBESARTAN] | Activity [6]: 88%
19 |  | inactive | 25 nM | 550 nM | CCCCC1=NC(C)(c2ccccc2)C(=O)N1Cc1ccc(-c2ccccc2-c2nnn[nH]2)cc1 (stereo not given) | viability at 72 h, 50 µM [5]: 56%
20 |  | inactive | 10000 nM | 7500 nM | CCCC[C@H]1N(Cc2ccc(-c3ccccc3-c3nnn[nH]3)cc2)C(=O)[C@H]2CCCN21 | viability at 72 h, 50 µM [5]: 88%
21 | Not Active |  |  |  | CC(C(=O)O)c1ccc2c(c1)CC(=O)c1ccccc1S2 (stereo not given) [ZALTOPROFEN] | 
22 |  | inactive | 155 nM | 860 nM | CCCCC1=NC2(CCCCC2)C(=O)N1Cc1ccc(-c2ccccc2C(=O)O)cc1 | 
23 | Not Active | inactive | > 10000 nM |  | O=C(O)c1ccccc1-c1ccc(CN2C(=O)C3(CCCC3)N=C2c2ccccc2)cc1 | Activity [3]: Non-Toxic
24 |  |  |  | 16000 nM | CCCCC(=O)N(Cc1ccc(-c2ccccc2-c2nnn[nH]2)cc1)[C@H](C(=O)O)C(C)C | 
